Type in all cases: cell-based
Test [1] concerns the target Glutamate NMDA receptor; Grin1/Grin2c (Rattus norvegicus, UniProt P35439+Q00961). The test is described as follows: Negative allosteric modulation of recombinant rat GluN1/GluN2C expressed in Xenopus laevis oocytes assessed as inhibition of glutamate/glycine-induced current response at -40 mV holding potential by two-electrode voltage clamp method. Summed up:
(§1)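 Oocytes recorded while the drug is co-applied with a maximally effective 100 µM glutamate plus 30 µM glycine. Response is expressed as percent of the glutamate/glycine control. IC50 comes from a Hill fit to the average composite concentration-response curve. 8-16 oocytes from 2-3 frogs per compound and receptor.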
On the technique in general: Two-electrode voltage clamp is typically applied to oocytes expressing channels or transporters.

Test [2] concerns the target CHRNA1/CHRNB1/CHRNG/CHRND (Rattus norvegicus) (UniProt P25109+P25108+P25110+P18916). The test is described as follows: Negative allosteric modulation of rat alpha1betagammadelta nACHR expressed in Xenopus laevis oocytes assessed as inhibition of acetylcholine-induced current response at 30 uM at -40 mV holding potential by two-electrode voltage clamp method relative to acetylcholine alone. Summed up:
(§2)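 Oocyte two-electrode voltage clamp at -40 mV holding. Test compound co-applied with agonist; response given as percent of the mean of control and recovery currents to agonist alone. Agonists: 100 µM glutamate (AMPA, kainate), 100 µM GABA (GABA receptors), 100 µM glycine (glycine receptor), 100 µM serotonin (5-HT3A), 9 µM ATP (P2X), 1 µM acetylcholine (nicotinic).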

In test [3] the target is Ionotropic glutamate receptor NMDA 1/2D (Rattus norvegicus) (UniProt P35439+Q62645). The test is described as follows: Potency index, ratio of NP11999 IC50 to test compound IC50 for negative allosteric modulation of recombinant rat GluN1/GluN2D expressed in Xenopus laevis oocytes assessed as inhibition of glutamate/glycine-induced current response.
Test [4] has as its target Glutamate receptor 1 (Rattus norvegicus) (UniProt P19490). The test is described as follows: Negative allosteric modulation of recombinant rat GluA1 expressed in Xenopus laevis oocytes assessed as inhibition of glutamate-induced current response at 30 uM at -40 mV holding potential by two-electrode voltage clamp method relative to glutamate alone. Summed up:
as §2

Test [5] has as its target T1, Glutamate NMDA receptor; Grin1/Grin2c (Rattus norvegicus) (UniProt P35439+Q00961). The test is described as follows: Negative allosteric modulation of recombinant rat GluN1/GluN2C expressed in Xenopus laevis oocytes assessed as inhibition of glutamate/glycine-induced current response at saturated concentration at -40 mV holding potential by two-electrode voltage clamp method relative to glutamate/glycine. Put shortly:
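Hill fit of the composite concentration-response curve in oocytes, with agonist 100 µM glutamate plus 30 µM glycine. Residual response in saturating compound is either fixed at 0 or fitted. 8-16 oocytes from 2-3 frogs.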

Test [6] deals with T2, Glycine receptor subunit alpha-1 (Rattus norvegicus) (UniProt P07727).
T2 sequence (whole entry): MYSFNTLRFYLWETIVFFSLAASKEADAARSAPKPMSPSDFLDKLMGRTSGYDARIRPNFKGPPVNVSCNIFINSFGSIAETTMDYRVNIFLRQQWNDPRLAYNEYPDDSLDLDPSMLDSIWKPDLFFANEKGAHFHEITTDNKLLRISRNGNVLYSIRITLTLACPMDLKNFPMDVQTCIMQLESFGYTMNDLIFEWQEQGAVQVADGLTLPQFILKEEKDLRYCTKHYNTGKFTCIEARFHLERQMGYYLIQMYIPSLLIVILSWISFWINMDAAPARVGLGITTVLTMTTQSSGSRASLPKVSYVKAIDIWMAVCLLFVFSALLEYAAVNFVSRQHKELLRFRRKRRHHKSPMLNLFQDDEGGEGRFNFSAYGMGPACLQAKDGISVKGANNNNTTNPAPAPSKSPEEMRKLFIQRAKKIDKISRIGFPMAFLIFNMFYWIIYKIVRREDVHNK
The test is described as follows: Negative allosteric modulation of rat glycine alpha1 expressed in Xenopus laevis oocytes assessed as inhibition of glycine-induced current response at 30 uM at -40 mV holding potential by two-electrode voltage clamp method relative to glycine alone. Summed up:
as §2

The target of test [7] is Glutamate receptor ionotropic, kainate 2 (Rattus norvegicus) (UniProt P42260). In words: Negative allosteric modulation of rat GluK2 expressed in Xenopus laevis oocytes assessed as inhibition of glutamate-induced current response at 30 uM at -40 mV holding potential in presence of concanavalin A by two-electrode voltage clamp method relative to glutamate alone. Put shortly: as §2

The species entered for the next test is Homo sapiens. The test is described as follows: Negative allosteric modulation of human GluA2 R607Q mutant expressed in Xenopus laevis oocytes assessed as inhibition of glutamate-induced current response at 30 uM at -40 mV holding potential by two-electrode voltage clamp method relative to glutamate alone. Put shortly: as §2
Test [8] deals with T1, Glutamate NMDA receptor; Grin1/Grin2c (Rattus norvegicus). The test is described as follows: Negative allosteric modulation of recombinant rat GluN1/GluN2C expressed in Xenopus laevis oocytes assessed as inhibition of glutamate/glycine-induced current response at 30 uM at -40 mV holding potential by two-electrode voltage clamp method relative to glutamate/glycine. Conditions: values are per cent of control. Put shortly: as §1

In test [9] the target is Glutamate NMDA receptor; Grin1/Grin2b (Rattus norvegicus) (UniProt P35439+Q00960). In words: Negative allosteric modulation of recombinant rat GluN1/GluN2B expressed in Xenopus laevis oocytes assessed as inhibition of glutamate/glycine-induced current response at 30 uM at -40 mV holding potential by two-electrode voltage clamp method relative to glutamate/glycine. Summed up:
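Oocyte voltage clamp at -40 mV. Drug co-applied with 100 µM glutamate plus 30 µM glycine; response given as percent of the average of control and recovery currents to agonist alone.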

In test [10] the target is Ionotropic glutamate receptor NMDA 1/2D (Rattus norvegicus, UniProt P35439+Q62645). In words: Negative allosteric modulation of recombinant rat GluN1/GluN2D expressed in Xenopus laevis oocytes assessed as inhibition of glutamate/glycine-induced current response at -40 mV holding potential by two-electrode voltage clamp method. Summed up:
as §1

Another test is filed under the species Rattus norvegicus. The test is described as follows: Negative allosteric modulation of rat GABAA rho expressed in Xenopus laevis oocytes assessed as inhibition of GABA-induced current response at 30 uM at -40 mV holding potential by two-electrode voltage clamp method relative to GABA alone. Put shortly: as §2
Test [11] addresses T3, 5-hydroxytryptamine receptor 3A (Rattus norvegicus) (UniProt P35563).
T3 sequence (whole entry): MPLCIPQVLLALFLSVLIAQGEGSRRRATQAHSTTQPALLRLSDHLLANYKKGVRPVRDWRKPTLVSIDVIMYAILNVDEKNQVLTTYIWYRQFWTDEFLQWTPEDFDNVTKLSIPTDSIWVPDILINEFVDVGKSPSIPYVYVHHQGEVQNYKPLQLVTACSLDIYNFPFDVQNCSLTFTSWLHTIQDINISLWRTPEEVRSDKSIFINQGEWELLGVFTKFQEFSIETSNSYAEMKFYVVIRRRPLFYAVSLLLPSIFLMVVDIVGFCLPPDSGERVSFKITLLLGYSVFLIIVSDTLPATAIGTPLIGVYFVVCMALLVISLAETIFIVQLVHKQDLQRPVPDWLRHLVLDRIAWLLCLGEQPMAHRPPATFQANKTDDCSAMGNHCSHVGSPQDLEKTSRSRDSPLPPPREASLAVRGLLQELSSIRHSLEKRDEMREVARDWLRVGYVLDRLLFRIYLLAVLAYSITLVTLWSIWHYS
The test is described as follows: Negative allosteric modulation of rat 5HT3A expressed in Xenopus laevis oocytes assessed as inhibition of serotonin-induced current response at 30 uM at -40 mV holding potential by two-electrode voltage clamp method relative to serotonin alone. Summed up: as §2

As usually defined, the pIC50 is −log10 of the IC50, conventionally taken in molar units. In general, inhibition refers to the percentage by which the read-out fell short of the control.

Molecules are shown by their SMILES. pIC50: −log10 of the molar value.

Sequence of Glutamate receptor 1 (Rattus norvegicus) (P19490 whole entry): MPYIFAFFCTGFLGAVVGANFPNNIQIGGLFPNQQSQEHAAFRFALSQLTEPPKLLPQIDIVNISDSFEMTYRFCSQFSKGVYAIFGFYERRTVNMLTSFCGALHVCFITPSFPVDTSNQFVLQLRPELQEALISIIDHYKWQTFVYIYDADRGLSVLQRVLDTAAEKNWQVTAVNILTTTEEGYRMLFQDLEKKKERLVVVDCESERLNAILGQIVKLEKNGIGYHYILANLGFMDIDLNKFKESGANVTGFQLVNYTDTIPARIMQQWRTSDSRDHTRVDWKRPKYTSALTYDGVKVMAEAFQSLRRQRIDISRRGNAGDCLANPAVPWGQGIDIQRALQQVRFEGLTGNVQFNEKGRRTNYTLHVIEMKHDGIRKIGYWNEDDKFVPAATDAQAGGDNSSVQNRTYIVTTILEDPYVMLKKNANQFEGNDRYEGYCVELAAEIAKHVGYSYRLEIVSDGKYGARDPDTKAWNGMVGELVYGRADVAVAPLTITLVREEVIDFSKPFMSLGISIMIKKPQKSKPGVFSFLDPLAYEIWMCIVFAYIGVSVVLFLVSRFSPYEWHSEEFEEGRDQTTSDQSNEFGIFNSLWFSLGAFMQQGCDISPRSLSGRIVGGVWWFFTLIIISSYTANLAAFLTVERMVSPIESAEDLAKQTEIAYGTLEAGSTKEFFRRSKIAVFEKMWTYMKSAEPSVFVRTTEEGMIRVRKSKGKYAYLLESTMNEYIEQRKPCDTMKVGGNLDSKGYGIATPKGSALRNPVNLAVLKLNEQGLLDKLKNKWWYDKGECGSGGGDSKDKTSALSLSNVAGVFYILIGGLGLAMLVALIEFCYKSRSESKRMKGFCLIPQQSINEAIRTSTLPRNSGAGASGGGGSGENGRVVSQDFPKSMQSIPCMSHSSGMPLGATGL
Sequence of Glutamate receptor ionotropic, kainate 2 (Rattus norvegicus) (P42260 whole entry): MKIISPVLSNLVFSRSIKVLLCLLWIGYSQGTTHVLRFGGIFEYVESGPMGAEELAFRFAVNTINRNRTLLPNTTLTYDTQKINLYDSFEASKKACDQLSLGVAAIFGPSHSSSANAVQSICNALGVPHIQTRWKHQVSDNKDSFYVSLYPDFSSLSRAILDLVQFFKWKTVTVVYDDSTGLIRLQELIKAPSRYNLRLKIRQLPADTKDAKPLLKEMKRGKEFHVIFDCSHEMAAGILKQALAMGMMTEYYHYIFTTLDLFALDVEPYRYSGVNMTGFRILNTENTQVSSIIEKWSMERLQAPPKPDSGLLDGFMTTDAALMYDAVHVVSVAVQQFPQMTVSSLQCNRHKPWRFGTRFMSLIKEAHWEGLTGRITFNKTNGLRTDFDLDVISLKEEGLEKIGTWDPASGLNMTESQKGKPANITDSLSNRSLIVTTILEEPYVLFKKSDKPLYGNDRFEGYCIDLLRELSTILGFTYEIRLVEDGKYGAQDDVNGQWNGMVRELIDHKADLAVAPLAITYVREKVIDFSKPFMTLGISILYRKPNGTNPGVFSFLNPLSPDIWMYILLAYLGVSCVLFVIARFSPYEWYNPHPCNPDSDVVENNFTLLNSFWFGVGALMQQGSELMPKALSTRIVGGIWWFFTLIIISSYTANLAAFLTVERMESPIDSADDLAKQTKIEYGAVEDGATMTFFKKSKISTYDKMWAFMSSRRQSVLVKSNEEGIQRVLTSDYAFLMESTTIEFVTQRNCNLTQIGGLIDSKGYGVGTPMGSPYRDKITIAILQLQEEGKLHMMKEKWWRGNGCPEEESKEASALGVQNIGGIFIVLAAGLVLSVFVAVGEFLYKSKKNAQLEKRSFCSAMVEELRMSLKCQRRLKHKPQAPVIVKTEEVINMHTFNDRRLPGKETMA

Turning to `CCN(CC)C(=O)Oc1ccc(C(=O)Nc2cccc(CCNS(=O)(=O)c3ccccc3)c2)cc1`, the negative-log IC50 (pIC50) in [1] is 5.62; in [10], 5.77. Moreover, the inhibition in [2] was determined as 27%; in [4], 79%; in test [5], 0%; in test [6], 30%; in [7], 92%; in the test filed under Homo sapiens, 95%. Also, the figures for the inhibition (in [9]; in the test listed under Rattus norvegicus; in test [11]) were 24%, 98% and 20%, respectively. Besides, the Ratio IC50 in test [3] was less than 6. The residual activity in [8] amounted to 9%.

The values are drawn from ChEMBL document CHEMBL4339195, “Di-aryl Sulfonamide Motif Adds π-Stacking Bulk in Negative Allosteric Modulators of the NMDA Receptor” (ACS Med Chem Lett, 2019).
